ChEMBL document CHEMBL3774321, “Systematic diversification of benzylidene heterocycles yields novel inhibitor scaffolds selective for Dyrk1A, Clk1 and CK2” (Eur J Med Chem, 2016)
The source made the active and inactive calls. The calls are words filed in the database; no cut-off is given here.

Assays:
[1] = target: Calcium/calmodulin-dependent protein kinase type II subunit alpha (Homo sapiens) (UniProt Q9UQM7); assay: Inhibition of full length recombinant human His-tagged CAMK2A expressed in baculovirus expression system at 1 uM by lantha screen kinase binding assay relative to control
[2] = target: Myosin light chain kinase 2, skeletal/cardiac muscle (Homo sapiens, UniProt Q9H1R3); assay: Inhibition of full length recombinant human N-terminal GST-tagged MLCK expressed in baculovirus expression system at 1 uM by lantha screen kinase binding assay relative to control
Procedure, shortened: (§1)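 Binding-displacement format: the compound competes with an Alexa Fluor-conjugated tracer for binding to the kinase ATP site, rather than a peptide phosphorylation read-out.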

[3] = target: MAP kinase-interacting serine/threonine-protein kinase 1 (Homo sapiens) (UniProt Q9BUB5); assay: Inhibition of full length recombinant human N-terminal GST-tagged MKNK1 expressed in insect cells at 1 uM by lantha screen kinase binding assay relative to control; procedure, shortened: as §1
[4] = target: Activin receptor type-1 (Homo sapiens) (UniProt Q04771); assay: Inhibition of recombinant human GST-tagged ACVR1 expressed in baculovirus expression system at 1 uM by lantha screen kinase binding assay relative to control; procedure, shortened: as §1
[5] = target: Serine/threonine-protein kinase D2 (Homo sapiens) (UniProt Q9BZL6); assay: Inhibition of full length recombinant human GST-tagged PRKD2 expressed in baculovirus expression system at 1 uM by lantha screen kinase binding assay relative to control
[6] = target: Tyrosine-protein kinase ABL1 (Homo sapiens) (UniProt P00519); assay: Inhibition of recombinant human His-tagged ABL1 expressed in baculovirus expression system at 1 uM by lantha screen kinase binding assay relative to control; procedure, shortened: as §1
[7] = target: Casein kinase I isoform epsilon (Homo sapiens) (UniProt P49674); assay: Inhibition of full length recombinant human His-tagged CSNK1E expressed in baculovirus expression system at 1 uM by lantha screen kinase binding assay relative to control
[8] = target: Serine/threonine-protein kinase 17A (Homo sapiens) (UniProt Q9UEE5); assay: Inhibition of STK17A (unknown origin) at 1 uM relative to control
[9] = target: Dual specificity protein kinase CLK2 (Homo sapiens) (UniProt P49760); assay: Inhibition of recombinant human GST-tagged CLK2 expressed in baculovirus expression system at 1 uM by lantha screen kinase binding assay relative to control; procedure, shortened: as §1
[10] = target: T1, Dual specificity protein kinase CLK3 (Homo sapiens, UniProt P49761); assay: Inhibition of recombinant human GST-tagged CLK3 expressed in baculovirus expression system at 1 uM by lantha screen kinase binding assay relative to control; procedure, shortened: as §1
[11] = target: T1, Dual specificity protein kinase CLK3; assay: Inhibition of recombinant human GST-tagged CLK3 expressed in baculovirus expression system by lantha screen kinase binding assay; procedure, shortened: as §1
[12] = target: Homeodomain-interacting protein kinase 1 (Homo sapiens) (UniProt Q86Z02); assay: Inhibition of recombinant human N-terminal GST-tagged HIPK1 expressed in baculovirus expression system at 1 uM by lantha screen kinase binding assay relative to control; procedure, shortened: as §1
[13] = target: Mitogen-activated protein kinase 8 (Homo sapiens) (UniProt P45983); assay: Inhibition of full length recombinant human His-tagged MAPK8 expressed in baculovirus expression system at 1 uM by lantha screen kinase binding assay relative to control; procedure, shortened: as §1
[14] = target: Serine/threonine-protein kinase pim-2 (Homo sapiens) (UniProt Q9P1W9); assay: Inhibition of full length recombinant human GST-tagged PIM2 expressed in baculovirus expression system at 1 uM by lantha screen kinase binding assay relative to control
[15] = target: T2, Dual specificity protein kinase CLK4 (Homo sapiens, UniProt Q9HAZ1); details: 1 uM
HEK293 = assay: Cytotoxicity against HEK293 cells up to 20 uM; format: cell-based; details: human
[16] = target: Myosin light chain kinase, smooth muscle (Homo sapiens) (UniProt Q15746); assay: Inhibition of recombinant human GST-tagged MYLK expressed in baculovirus expression system at 5 uM by lantha screen kinase binding assay relative to control; procedure, shortened: as §1
[17] = target: Serine/threonine-protein kinase 26 (Homo sapiens) (UniProt Q9P289); assay: Inhibition of full length recombinant human GST-tagged MST4 expressed in baculovirus expression system at 5 uM by lantha screen kinase binding assay relative to control
[18] = target: BDNF/NT-3 growth factors receptor (Homo sapiens) (UniProt Q16620); assay: Inhibition of recombinant human His-tagged NTRK2 expressed in baculovirus expression system at 5 uM by lantha screen kinase binding assay relative to control; procedure, shortened: as §1
[19] = target: Epidermal growth factor receptor (Homo sapiens, UniProt P00533); assay: Inhibition of recombinant human GST-tagged EGFR expressed in baculovirus expression system at 5 uM by lantha screen kinase binding assay relative to control; procedure, shortened: as §1
[20] = target: Proto-oncogene tyrosine-protein kinase ROS (Homo sapiens) (UniProt P08922); assay: Inhibition of recombinant human GST-tagged ROS1 expressed in baculovirus expression system at 5 uM by lantha screen kinase binding assay relative to control; procedure, shortened: as §1
[21] = target: Casein kinase I isoform delta (Homo sapiens) (UniProt P48730); assay: Inhibition of full length recombinant human GST-tagged CSNK1D expressed in baculovirus expression system at 5 uM by lantha screen kinase binding assay relative to control
[22] = target: Casein kinase I isoform epsilon (Homo sapiens) (UniProt P49674); assay: Inhibition of full length recombinant human His-tagged CSNK1E expressed in baculovirus expression system at 5 uM by lantha screen kinase binding assay relative to control
[23] = target: Casein kinase I isoform gamma-2 (Homo sapiens) (UniProt P78368); assay: Inhibition of full length recombinant human His-tagged CSNK1G2 expressed in baculovirus expression system at 5 uM by lantha screen kinase binding assay relative to control; procedure, shortened: as §1
[24] = target: Dual specificity tyrosine-phosphorylation-regulated kinase 4 (Homo sapiens) (UniProt Q9NR20); assay: Inhibition of full length recombinant human GST-tagged DYRK4 expressed in baculovirus expression system at 5 uM by lantha screen kinase binding assay relative to control
[25] = target: Glycogen synthase kinase-3 beta (Homo sapiens) (UniProt P49841); assay: Inhibition of full length recombinant human His-tagged GSK3beta expressed in baculovirus expression system at 5 uM by lantha screen kinase binding assay relative to control; procedure, shortened: as §1
[26] = target: Homeodomain-interacting protein kinase 1 (Homo sapiens) (UniProt Q86Z02); assay: Inhibition of recombinant human N-terminal GST-tagged HIPK1 expressed in baculovirus expression system at 5 uM by lantha screen kinase binding assay relative to control; procedure, shortened: as §1
[27] = target: Mitogen-activated protein kinase 8 (Homo sapiens) (UniProt P45983); assay: Inhibition of full length recombinant human His-tagged MAPK8 expressed in baculovirus expression system at 5 uM by lantha screen kinase binding assay relative to control; procedure, shortened: as §1
[28] = target: T2, Dual specificity protein kinase CLK4; details: 5 uM
Plasma = assay: Metabolic stability in rat plasma assessed as drug degradation at 1 uM after 120 mins by LC-MS/MS analysis; format: ADME, cell-free; details: 2 h
Procedure, shortened: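 Compound (1 µM) in pooled heparinised rat plasma at 37 °C, sampled at 0, 5, 15, 30, 60 and 120 min. Reaction stopped with 5 volumes of cold acetonitrile containing internal standard. Remaining compound was measured by LC-MS/MS; means of two experiments.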

[29] = target: Serine/threonine-protein kinase 17A (Homo sapiens) (UniProt Q9UEE5); assay: Inhibition of STK17A (unknown origin) at 5 uM relative to control
[30] = target: Serine/threonine-protein kinase pim-1 (Homo sapiens, UniProt P11309); assay: Inhibition of PIM1 (unknown origin) at 5 uM relative to control

Sequence of Homeodomain-interacting protein kinase 1 (Homo sapiens) (Q86Z02 whole entry, looked up): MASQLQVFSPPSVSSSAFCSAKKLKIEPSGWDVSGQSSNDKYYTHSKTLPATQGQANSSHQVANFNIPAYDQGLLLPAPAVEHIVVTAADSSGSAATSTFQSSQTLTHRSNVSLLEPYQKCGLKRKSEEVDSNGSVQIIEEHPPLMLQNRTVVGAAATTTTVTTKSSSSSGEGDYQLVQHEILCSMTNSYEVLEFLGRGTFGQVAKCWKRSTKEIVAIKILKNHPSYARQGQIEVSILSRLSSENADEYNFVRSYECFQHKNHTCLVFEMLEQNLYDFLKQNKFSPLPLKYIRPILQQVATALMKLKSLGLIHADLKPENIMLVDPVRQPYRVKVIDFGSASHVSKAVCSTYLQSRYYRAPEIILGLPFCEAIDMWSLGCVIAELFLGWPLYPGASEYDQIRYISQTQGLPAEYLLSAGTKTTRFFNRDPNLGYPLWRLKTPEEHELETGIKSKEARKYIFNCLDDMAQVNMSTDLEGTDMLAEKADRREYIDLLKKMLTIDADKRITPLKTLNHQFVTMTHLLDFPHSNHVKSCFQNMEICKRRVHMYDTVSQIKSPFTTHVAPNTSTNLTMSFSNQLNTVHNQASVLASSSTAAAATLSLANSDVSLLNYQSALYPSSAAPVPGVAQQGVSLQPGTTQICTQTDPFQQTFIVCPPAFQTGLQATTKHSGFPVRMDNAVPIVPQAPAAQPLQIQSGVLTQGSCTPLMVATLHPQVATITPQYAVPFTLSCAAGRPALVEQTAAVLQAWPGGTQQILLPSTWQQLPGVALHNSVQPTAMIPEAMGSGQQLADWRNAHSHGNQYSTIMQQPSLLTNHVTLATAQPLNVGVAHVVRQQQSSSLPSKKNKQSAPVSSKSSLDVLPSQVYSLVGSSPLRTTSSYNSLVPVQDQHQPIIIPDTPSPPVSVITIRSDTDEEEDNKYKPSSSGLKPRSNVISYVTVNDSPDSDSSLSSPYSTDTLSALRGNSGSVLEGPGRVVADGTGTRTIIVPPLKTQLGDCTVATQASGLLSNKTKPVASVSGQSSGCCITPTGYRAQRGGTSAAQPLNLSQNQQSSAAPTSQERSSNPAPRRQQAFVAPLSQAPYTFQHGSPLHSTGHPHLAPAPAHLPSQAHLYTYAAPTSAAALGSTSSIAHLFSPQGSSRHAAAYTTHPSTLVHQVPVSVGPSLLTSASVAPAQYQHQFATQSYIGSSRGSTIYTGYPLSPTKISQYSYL
Sequence of Mitogen-activated protein kinase 8 (Homo sapiens) (P45983 whole entry): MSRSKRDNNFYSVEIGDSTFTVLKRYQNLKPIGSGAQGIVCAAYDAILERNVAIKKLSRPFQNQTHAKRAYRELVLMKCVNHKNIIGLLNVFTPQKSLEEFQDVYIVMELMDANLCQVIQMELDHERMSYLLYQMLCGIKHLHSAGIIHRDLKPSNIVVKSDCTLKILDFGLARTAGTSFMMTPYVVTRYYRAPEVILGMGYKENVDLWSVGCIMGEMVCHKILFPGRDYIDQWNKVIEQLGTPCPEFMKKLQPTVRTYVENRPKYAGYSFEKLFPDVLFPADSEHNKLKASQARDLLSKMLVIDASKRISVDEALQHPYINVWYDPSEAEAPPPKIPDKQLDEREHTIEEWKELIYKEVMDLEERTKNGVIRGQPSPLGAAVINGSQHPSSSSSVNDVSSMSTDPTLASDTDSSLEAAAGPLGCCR
Sequence of Serine/threonine-protein kinase 17A (Homo sapiens) (Q9UEE5 whole entry): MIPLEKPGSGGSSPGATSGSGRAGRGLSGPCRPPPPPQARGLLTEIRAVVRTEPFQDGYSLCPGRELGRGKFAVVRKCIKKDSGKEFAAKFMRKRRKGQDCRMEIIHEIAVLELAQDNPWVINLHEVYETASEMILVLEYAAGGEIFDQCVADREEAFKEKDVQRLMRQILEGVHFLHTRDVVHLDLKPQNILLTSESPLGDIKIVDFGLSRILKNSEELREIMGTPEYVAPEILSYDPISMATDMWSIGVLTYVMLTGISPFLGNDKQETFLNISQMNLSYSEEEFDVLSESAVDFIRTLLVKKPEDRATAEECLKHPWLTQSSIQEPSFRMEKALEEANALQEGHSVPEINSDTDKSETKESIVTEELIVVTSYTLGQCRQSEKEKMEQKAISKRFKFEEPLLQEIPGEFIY
T2 sequence (Q9HAZ1 whole entry, looked up): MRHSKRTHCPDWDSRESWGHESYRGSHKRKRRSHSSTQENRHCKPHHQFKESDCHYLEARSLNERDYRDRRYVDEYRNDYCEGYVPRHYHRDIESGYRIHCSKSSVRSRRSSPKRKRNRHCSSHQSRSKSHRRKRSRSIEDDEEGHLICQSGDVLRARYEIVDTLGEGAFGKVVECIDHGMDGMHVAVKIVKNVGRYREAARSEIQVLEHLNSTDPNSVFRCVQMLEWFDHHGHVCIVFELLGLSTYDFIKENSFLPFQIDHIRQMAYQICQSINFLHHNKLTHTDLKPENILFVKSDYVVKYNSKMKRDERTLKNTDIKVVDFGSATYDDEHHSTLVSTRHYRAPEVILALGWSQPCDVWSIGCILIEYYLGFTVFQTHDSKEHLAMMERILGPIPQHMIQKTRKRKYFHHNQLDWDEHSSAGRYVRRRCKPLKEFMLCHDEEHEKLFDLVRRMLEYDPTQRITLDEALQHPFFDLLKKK
Sequence of Casein kinase I isoform epsilon (Homo sapiens) (P49674 whole entry, looked up, canonical isoform): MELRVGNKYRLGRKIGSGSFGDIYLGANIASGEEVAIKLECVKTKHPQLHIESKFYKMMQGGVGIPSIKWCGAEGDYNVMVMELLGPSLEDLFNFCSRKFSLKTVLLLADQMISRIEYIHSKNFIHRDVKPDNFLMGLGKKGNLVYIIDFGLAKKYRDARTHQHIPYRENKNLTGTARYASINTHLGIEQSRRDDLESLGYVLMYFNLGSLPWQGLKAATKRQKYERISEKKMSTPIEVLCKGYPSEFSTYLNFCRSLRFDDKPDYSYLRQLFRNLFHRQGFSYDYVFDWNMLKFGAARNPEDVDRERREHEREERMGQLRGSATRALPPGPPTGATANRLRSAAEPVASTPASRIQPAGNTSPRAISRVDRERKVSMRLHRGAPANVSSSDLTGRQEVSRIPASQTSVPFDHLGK
Sequence of Myosin light chain kinase, smooth muscle (Homo sapiens) (Q15746 whole entry): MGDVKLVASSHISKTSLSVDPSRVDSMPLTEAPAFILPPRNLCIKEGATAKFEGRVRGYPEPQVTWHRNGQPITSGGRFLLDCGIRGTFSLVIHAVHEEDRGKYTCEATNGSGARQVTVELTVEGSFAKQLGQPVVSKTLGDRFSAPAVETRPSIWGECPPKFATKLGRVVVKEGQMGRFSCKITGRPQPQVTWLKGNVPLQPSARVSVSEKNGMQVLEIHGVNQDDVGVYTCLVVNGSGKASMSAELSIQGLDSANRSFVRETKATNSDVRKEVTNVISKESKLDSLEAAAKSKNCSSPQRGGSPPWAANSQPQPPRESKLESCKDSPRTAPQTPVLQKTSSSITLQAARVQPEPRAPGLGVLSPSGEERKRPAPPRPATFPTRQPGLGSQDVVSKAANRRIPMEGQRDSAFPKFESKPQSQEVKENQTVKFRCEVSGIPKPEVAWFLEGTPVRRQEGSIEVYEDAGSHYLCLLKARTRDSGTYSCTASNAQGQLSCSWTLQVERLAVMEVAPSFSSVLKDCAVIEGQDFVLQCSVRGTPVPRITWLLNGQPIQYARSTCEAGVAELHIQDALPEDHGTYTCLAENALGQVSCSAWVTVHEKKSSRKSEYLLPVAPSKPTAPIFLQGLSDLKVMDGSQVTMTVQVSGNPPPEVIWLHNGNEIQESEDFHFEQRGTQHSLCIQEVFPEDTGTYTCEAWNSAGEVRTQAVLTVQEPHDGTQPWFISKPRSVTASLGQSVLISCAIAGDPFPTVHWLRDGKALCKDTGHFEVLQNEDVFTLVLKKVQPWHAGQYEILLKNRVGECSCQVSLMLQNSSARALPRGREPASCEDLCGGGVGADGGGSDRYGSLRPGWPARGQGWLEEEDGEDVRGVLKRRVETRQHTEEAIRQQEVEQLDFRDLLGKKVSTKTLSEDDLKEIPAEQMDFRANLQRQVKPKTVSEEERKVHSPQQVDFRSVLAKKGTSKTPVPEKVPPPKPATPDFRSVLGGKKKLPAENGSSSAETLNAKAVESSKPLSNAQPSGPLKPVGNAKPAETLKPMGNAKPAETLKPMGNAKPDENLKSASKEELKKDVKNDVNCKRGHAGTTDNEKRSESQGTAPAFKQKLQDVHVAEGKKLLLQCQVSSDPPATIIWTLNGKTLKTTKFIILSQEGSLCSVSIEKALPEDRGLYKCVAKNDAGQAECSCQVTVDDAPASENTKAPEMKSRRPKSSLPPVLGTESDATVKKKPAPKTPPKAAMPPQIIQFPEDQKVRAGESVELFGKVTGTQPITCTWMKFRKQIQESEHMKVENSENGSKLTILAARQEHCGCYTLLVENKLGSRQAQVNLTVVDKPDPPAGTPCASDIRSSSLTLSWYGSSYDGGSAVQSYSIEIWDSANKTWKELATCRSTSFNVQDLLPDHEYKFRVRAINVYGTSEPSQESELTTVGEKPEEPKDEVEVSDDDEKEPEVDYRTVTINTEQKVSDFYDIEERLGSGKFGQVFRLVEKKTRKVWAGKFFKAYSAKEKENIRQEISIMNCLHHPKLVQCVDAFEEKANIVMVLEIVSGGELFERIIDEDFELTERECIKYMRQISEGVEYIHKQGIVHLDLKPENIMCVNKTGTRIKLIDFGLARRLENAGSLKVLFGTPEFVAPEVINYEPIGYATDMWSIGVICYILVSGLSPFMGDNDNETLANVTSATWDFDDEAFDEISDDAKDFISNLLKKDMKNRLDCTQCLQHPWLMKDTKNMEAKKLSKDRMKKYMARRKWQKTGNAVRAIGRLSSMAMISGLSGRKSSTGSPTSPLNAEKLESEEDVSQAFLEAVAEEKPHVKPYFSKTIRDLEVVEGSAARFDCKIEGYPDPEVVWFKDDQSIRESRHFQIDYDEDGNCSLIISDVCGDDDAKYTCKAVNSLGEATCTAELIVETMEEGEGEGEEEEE

Compound: O=C1NC(=S)S/C1=C\c1ccc2ncccc2c1
- inhibition [1]: 7%
- inhibition [2]: 89%
- inhibition [3]: 44%
- inhibition [4]: 37%
- inhibition [5]: 19%
- inhibition [6]: 14%
- inhibition [7]: 1%
- inhibition [8]: 97%
- inhibition [9]: 80%
- inhibition [10]: 95%
- IC50 [11]: 0.0866 µM
- inhibition [12]: 33%
- inhibition [13]: 7%
- inhibition [14]: 31%
- inhibition [15]: 97%

Compound: O=C1OCC/C1=C\c1ccc2ncsc2c1
- Activity (HEK293): Non-toxic

Compound: O=C1NC(=S)S/C1=C\c1ccc2ncsc2c1
- inhibition [16]: inactive
- inhibition [17]: inactive
- inhibition [18]: inactive
- inhibition [19]: inactive
- inhibition [20]: inactive
- inhibition [21]: inactive
- inhibition [22]: inactive
- inhibition [23]: inactive
- inhibition [24]: inactive
- inhibition [25]: 8%
- inhibition [26]: inactive
- inhibition [27]: 14%
- inhibition [28]: 98%

Compound: CC1C/C(=C\c2ccc3c(c2)CCO3)C(=O)O1 (configuration not stated)
- Stability (Plasma): Stable
- inhibition [29]: 28%
- inhibition [30]: 19%
